# Compounds with a hit are over-represented: about 1.1% of the library has one in this group of screens.
# CAL PDZ FP-1 = human CAL PDZ-peptide interaction inhibition; Q9HD26; AID 504414; 330,000 tested, 0.02% active; purified CAL PDZ, TMR-peptide fluorescence polarization, 1 h; inhibition, % at 20 µM;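 active means highest replicate inhibition of at least 40%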
#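 material = purified tagged CAL PDZ domain construct (CerCALP) | buffer or medium = sodium phosphate/NaCl buffer pH 7.4 with TCEP, IgG, Thesit | reagent = TMR-labelled reporter peptide T*-PRC34 bound in PDZ groove | incubation = 1 h room-temperature incubation prior to read | measured by = fluorescence polarization (mP) | evaluation = percent inhibition from loss of millipolarization | control set = unlabelled peptide and DMSO controls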
# PglD inh = inhibitors of Campylobacter jejuni PglD acetyltransferase; AID 602405; purified PglD enzyme, DTNB colorimetric CoA detection; inhibition, % at 12.5 µM; 360,000 tested, 0.098% active; in the data active means inhibition above about 16%, passing the limit was not always enough
# miR122 inh = blocks miR-122 activity in Huh7 sensor cells; Huh7 miR-122 Renilla luciferase sensor, 48 h; neutral wells = 0, positive control = 100; activation (reporter increase), % at 12.5 µM; 340,000 tested, 0.3% active; AID 602342;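 active means mean replicate activation score at least 90 and every replicate individually at or above 90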;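 further: higher luciferase means less miR-122 activity so hits act as miR-122 inhibitors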
# CAL PDZ FP-2 = blocks peptide binding to the human CAL PDZ domain | Q9HD26 | purified CAL PDZ, TMR-peptide fluorescence polarization, 1 h | inhibition, % at 24.9 µM | 300,000 tested, 0.92% active | AID 602252;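 active means mean inhibition of at least 30% with at least half of replicates also reaching 30%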
# Cneo AK release = Cryptococcus neoformans lysis via adenylate kinase release. AID 651654. 360,000 tested, 0.2% active. lysis activity, % at 15 µM. C. neoformans lysis, adenylate kinase release luminescence, 4 h; normalised: neutral wells 0, clomiphene wells 100;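 active means mean lysis activity across replicates of at least 80%, whatever share of replicates individually reach that level; inactive means mean lysis activity below 80%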
#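 Material: C. neoformans cells | Amount: Yeast cell density of 5 × 10^6 cells/mL | Medium: Fresh YPD growth medium | Dosing: Single dose | Times: Static 4 h at 37 °C with compound, 1 h detection | Detection: AK luminescence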
# Hits are given with their value; 0 = inactive; - = not tested or not shown; ! = repeats disagree; [ ] = remark or other dose.
SMILES,CAL PDZ FP-1,PglD inh,miR122 inh,CAL PDZ FP-2,Cneo AK release
C[C@H](CO)N1C[C@H](C)[C@@H](CN(C)Cc2ccc(C(F)(F)F)cc2)Oc2c(NC(=O)C3CCCCC3)cccc2C1=O,-,0,122[16.7 µM],-,0
Cc1cnn(CCC(=O)NNC(=S)NCC(C)C)c1,0,-,-,0,-
CCC(C(=O)Nc1ccc(N2CCOCC2)c(S(=O)(=O)Nc2ccccc2OC)c1)c1ccccc1 (stereo unspecified),0,-,121,-,-
Nc1nnc(SCC(=O)c2ccc([N+](=O)[O-])cc2)s1,0,0,0,34.8,0
COc1ccc(Cl)cc1NS(=O)(=O)c1cc(Cl)ccc1OC,0,0,255.0,0,-
C[C@H](CO)N1C[C@H](C)[C@H](CN(C)C(=O)c2ccccn2)Oc2ncc(-c3cccc(F)c3)cc2C1=O,-,0,0,-,0
C[C@H]1CCCCO[C@@H](CN(C)C(=O)Nc2ccccc2)[C@@H](C)CN([C@@H](C)CO)C(=O)c2cc(NC(=O)C3CCCCC3)ccc2O1,-,0,0,-,0
Cn1c(=O)c2nc(-c3ccccc3)c(-c3ccccc3)nc2n(C)c1=O,0,-,-,66,-
CCCc1ccc(C(=O)/C=C/N(C)C)cc1,0,0,0,53,0
O=C(CCCCn1c(=O)[nH]c2ccccc2c1=O)NCCC1=CCCCC1,0,0,0,83.3,0
CCCn1cnc2c(SCc3ccccc3)nc(N)nc21,0,0,0,0,0
C[C@H]1CN([C@@H](C)CO)C(=O)c2cccc(NC(=O)Nc3ccccc3)c2O[C@@H]1CN(C)Cc1ccc(C(F)(F)F)cc1,-,0,0,-,0
COc1ccc(-c2nn(-c3ccccc3)cc2C(=O)Nc2cccc(S(=O)(=O)NC3=NCCC3)c2)cc1,0,0,0,0,0
C[C@@H]1CN([C@@H](C)CO)C(=O)c2cc(NC(=O)Nc3ccc(C(F)(F)F)cc3)ccc2O[C@H]1CN(C)S(C)(=O)=O,-,0,0,-,0
O=S(=O)(NCCCN1CCOCC1)c1ccc(Cl)s1,0,-,-,0,-
Cc1ccc(S(=O)(=O)N[C@H]2C=C[C@@H](CC(=O)N3CCC(Cc4ccccc4)CC3)O[C@H]2CO)cc1,-,0,0,-,85
CN1C(=O)c2cccc3c(S(=O)(=O)N(C)C)ccc1c23,0,0,-,0,118
Fc1cccc(Cc2noc(CN3CCSCC3)n2)c1,0,-,-,57,-
CCC(=O)N1C[C@H](C)[C@@H](OC)CN(C)C(=O)c2cc(NC(=O)C3CCOCC3)ccc2OC[C@@H]1C,-,0,-,-,0
O=C(/C=C/c1ccccc1Cl)N(Cc1ccc(Cl)cc1)C1CCS(=O)(=O)C1 (stereo unspecified),0,-,-,71,-
C[C@H](O)C#Cc1cnc2c(c1)C(=O)N([C@H](C)CO)C[C@H](C)[C@H](CN(C)C(=O)c1ccncc1)O2,-,0,0,-,0
COc1ccccc1C(=O)Nc1ccc2c(c1)C(=O)N(C)C[C@H](OC)[C@H](C)CN(C)[C@@H](C)CO2,-,0,-,-,0
CNC[C@H]1Oc2cc(Br)ccc2S(=O)(=O)N([C@@H](C)CO)C[C@H]1C,-,0,0,-,0
Cc1ccccc1N=Nc1c(C)[nH]n(C(N)=S)c1=O,0,0,0,0,0
CCOC(=O)c1c[nH]c2ccc3ccccc3c2c1=O,0,0,0,54,0
SMILES,CAL PDZ FP-1,PglD inh,miR122 inh,CAL PDZ FP-2,Cneo AK release
COc1cc(/C=C/C(=O)Nc2ccc(N3CCCCC3)c(S(=O)(=O)Nc3ccccc3Cl)c2)cc(OC)c1OC,0,-,289,0,-
CNC(=S)N/N=C/c1c(Cl)cccc1Cl,0,0,0,0,0
CN1C(=O)/C(=C/c2ccccc2OCc2cccc(F)c2)N(C)C1=S,0,0,0,0,0
COc1ccc(Cl)c(OC)c1C(=O)NC(=O)Nc1nc(C)nc(C)n1,0,0,0,0,0
O=C(COC(=O)c1cccc(OC(F)F)c1)NC1CCCC1,-,0,0,42.3,0
CC=Cc1ccc2n(c1=O)C[C@@H]1[C@@H](CO)[C@H](C(=O)NCCc3cn(C)cn3)[C@H]2N1C(=O)C1CC1 (mixture of isomers),-,0,0,-,0
CNC(=O)C[C@H]1CC[C@H]2[C@H](COc3ccc(NC(=O)Nc4ccc(C)cc4)cc3C(=O)N2C)O1,-,0,0,-,0
COCC(=O)N1[C@H](CO)[C@@H](c2ccccc2)[C@H]1CNC(=O)c1ccccn1,-,0,0,-,0
C[C@@H]1CCCCO[C@@H](CN(C)Cc2ccncc2)[C@H](C)CN([C@H](C)CO)C(=O)c2cc(NS(=O)(=O)c3cccs3)ccc2O1,-,0,0,-,0
CC(=O)N(C)C[C@H]1[C@H](c2ccc(-c3cccnc3)cc2)[C@@H](CO)N1C(=O)C1CC1,-,0,125[16.7 µM],-,0
CC(C)N1C(=O)CCC1C(=O)N1CCCc2ccccc21 (stereo unspecified),0,25,0,0,0
CC(NC(=O)c1ccc(CS(C)(=O)=O)cc1)c1ccc(-n2ccnc2)cc1 (stereo unspecified),0,0,-,0,0
OC(c1ccc(-c2ccccc2)cc1)c1ncc(-c2ccccc2F)[nH]1 (stereo unspecified),-,0,0,-,0
CC(C)NC(=O)Nc1ccc2c(c1)CC(=O)N([C@H](C)CO)C[C@H](C)[C@@H](CN(C)Cc1ccc(C(=O)Nc3ccccc3N)cc1)O2,-,-,0,-,-
Cc1ccc(N2CC(C(=O)NC3=NCCS3)CC2=O)cc1C (stereo unspecified),0,0,0,0,0
COc1ccc(C(CC(=O)N2CCCC2)c2c(OC)cc(OC)c3c(-c4ccccc4)cc(=O)oc23)cc1 (stereo unspecified),0,0,0,0,0
COCCCNC(=O)C[C@H]1C[C@H](C(=O)N(C(C)C)C(C)C)[C@@]2(C)c3[nH]c4cc(CCC(=O)N(C)C)ccc4c3CCN2C1=O,0,0,0,0,0
COC(=O)c1sccc1NC(=O)c1cccc(Cl)c1,0,-,-,83,-
FC(F)(F)c1ccccc1NC(=S)N1CCCC1,0,0,0,50,0

# Screens as filed in PubChem BioAssay.
